From ChEMBL document CHEMBL3779800 (ACS Med Chem Lett, 2016) come the findings set out here.

The target of data set [1] is T1, Amine oxidase [flavin-containing] A (Homo sapiens, UniProt P21397).
T1 sequence (P21397 whole entry): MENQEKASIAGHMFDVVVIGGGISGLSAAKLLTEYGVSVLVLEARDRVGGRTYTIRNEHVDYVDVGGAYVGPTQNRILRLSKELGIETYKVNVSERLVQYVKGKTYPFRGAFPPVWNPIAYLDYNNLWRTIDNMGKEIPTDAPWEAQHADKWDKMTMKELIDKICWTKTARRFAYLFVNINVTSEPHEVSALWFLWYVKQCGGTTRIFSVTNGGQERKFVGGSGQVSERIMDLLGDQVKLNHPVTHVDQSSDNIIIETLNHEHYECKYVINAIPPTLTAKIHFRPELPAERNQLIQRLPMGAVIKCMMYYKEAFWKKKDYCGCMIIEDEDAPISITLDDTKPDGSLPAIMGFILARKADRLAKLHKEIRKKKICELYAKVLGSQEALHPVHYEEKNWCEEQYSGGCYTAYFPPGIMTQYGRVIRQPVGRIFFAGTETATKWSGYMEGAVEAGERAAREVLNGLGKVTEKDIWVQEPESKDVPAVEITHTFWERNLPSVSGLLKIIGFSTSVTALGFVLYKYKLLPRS
In words: Competitive inhibition of recombinant human MAO-A using p-tyramine as substrate preincubated for 15 mins followed by substrate addition by Lineweaver-Burk plot analysis.

Data set [2] has as its target T1, Amine oxidase [flavin-containing] A. Nature of the data set: Inhibition of recombinant human MAO-A using p-tyramine as substrate assessed as H2O2 production preincubated for 15 mins followed by substrate addition measured for 15 mins by amplex red assay. In outline:
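H2O2 formed from p-tyramine, a substrate shared by hMAO-A and hMAO-B, was measured with an Amplex Red MAO kit. Compounds were checked for direct reaction with the Amplex Red reagent. They were also checked for resorufin quenching by combining the highest compound concentration with various resorufin concentrations. Protein was determined by Bradford with BSA standard. Values are mean ± SEM of three independent experiments.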

Data set [3] deals with T2, Amine oxidase [flavin-containing] B (Homo sapiens, UniProt P27338).
T2 sequence (P27338 whole entry): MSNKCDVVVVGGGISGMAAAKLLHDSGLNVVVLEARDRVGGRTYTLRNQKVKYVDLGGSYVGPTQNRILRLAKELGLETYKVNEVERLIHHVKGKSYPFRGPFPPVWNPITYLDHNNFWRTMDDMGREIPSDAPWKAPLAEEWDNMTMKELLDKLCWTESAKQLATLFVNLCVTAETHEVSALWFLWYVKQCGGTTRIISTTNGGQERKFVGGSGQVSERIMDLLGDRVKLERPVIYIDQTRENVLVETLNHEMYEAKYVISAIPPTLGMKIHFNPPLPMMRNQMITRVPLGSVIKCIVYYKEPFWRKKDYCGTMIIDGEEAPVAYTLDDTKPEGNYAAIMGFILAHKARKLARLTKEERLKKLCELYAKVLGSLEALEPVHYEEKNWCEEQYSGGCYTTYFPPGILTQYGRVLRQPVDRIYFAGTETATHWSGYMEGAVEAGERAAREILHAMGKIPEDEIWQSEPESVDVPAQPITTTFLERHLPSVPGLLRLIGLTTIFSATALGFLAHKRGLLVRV
In words: Inhibition of recombinant human MAO-B using p-tyramine as substrate assessed as H2O2 production preincubated for 15 mins followed by substrate addition measured for 15 mins by amplex red assay.

For data set [4], the target named is T1, Amine oxidase [flavin-containing] A. Nature of the data set: Reversible inhibition of recombinant human MAO-A using p-tyramine as substrate incubated for 1 hr by centrifugation ultra filtration method.
For another data set, the species on record is Homo sapiens. In words: Selectivity index, ratio of Ki for recombinant human MAO-A to Ki for recombinant human MAO-B. An outline of the steps: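 SI is Ki(MAO-A)/Ki(MAO-B). Each Ki comes from the Amplex Red H2O2 assay with p-tyramine substrate and is the mean ± SEM of three independent experiments. Racemates were tested. A lower SI indicates MAO-A preference and a higher SI indicates MAO-B preference.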

In data set [5] the target is T1, Amine oxidase [flavin-containing] A. In words: Irreversible inhibition of recombinant human MAO-A using p-tyramine as substrate incubated for 1 hr by centrifugation ultra filtration method. An outline of the steps:
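Reversibility of hMAO-A inhibition assessed by a centrifugation-ultrafiltration method. Enzyme activity was read as H2O2 production from p-tyramine using Amplex Red fluorescence. Compounds were checked for direct reaction with Amplex Red and for resorufin quenching, tested at their maximum concentration against various resorufin concentrations. Racemic compounds were used.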

The target is the same in data set [6]. In words: Suicide inhibition of recombinant human MAO-A using p-tyramine as substrate preincubated for 15 mins followed by substrate addition by Lineweaver-Burk plot analysis.

The structures appear in SMILES notation.

As for `CCOC(=O)N1N=C(c2ccc(O)c(OC)c2)CC1c1ccccc1` (racemic), the “inhibition (INH)” value in data set [1] and in data set [4] was “Active” each time. Further, the figures for the Ki in data set [2] and in data set [3] were 0.44 µM and 201 µM, respectively. Besides, the Ratio Ki in the data set listed under Homo sapiens was determined as 0.002.
With `COc1cc(C2=NN(C(=N)N)C(c3ccccc3)C2)ccc1O` (racemic), the “inhibition (INH)” value in data set [1] and in data set [4] was “Active” throughout. In addition, the Ki in data set [2] stood at 9.55 µM; in data set [3] it was 201 µM. In the data set listed under Homo sapiens, the Ratio Ki worked out at 0.047.
`COc1cc(C2=NN(S(=O)(=O)c3ccc(C)cc3)C(c3ccccc3)C2)ccc1O` (racemic): the “inhibition (INH)” value in data set [1] and in data set [4] was “Active” each time. Further, the inhibition constant (Ki) in data set [2] came out at 0.06 µM; in data set [3], 5900 µM. In the data set filed under Homo sapiens, the Ratio Ki is 1.02e-05.
`COc1cc(C2=NNC(c3ccccc3)C2)ccc1O` (racemic): the “inhibition (INH)” value in data set [1] and in data set [4] was “Active” throughout. Also, the Ki in data set [2] was determined as 5.02 µM; in data set [3], 0.35 µM. Also, in the data set filed under Homo sapiens, the Ratio Ki was 14.3.
Take `COc1cc(C2=NN(C(C)=O)C(c3ccccc3)C2)ccc1O` (racemic): the “inhibition (INH)” value in data set [1] and in data set [4] was “Active” throughout. The Ki in data set [2] was found to be 3.87 µM.
Turning to `COc1cc(C2=NN(C(=O)Oc3ccccc3)C(c3ccccc3)C2)ccc1O` (racemic), the “inhibition (INH)” value in data set [1] and in data set [4] was “Active” each time. Moreover, the values for the Ki in data set [2] and in data set [3] were 0.29 µM and 4 µM, respectively. Further, the Ratio Ki in the data set filed under Homo sapiens was found to be 0.073.
Regarding `COc1cc(C2=NN(C(=S)Nc3ccccc3)C(c3ccccc3)C2)ccc1O` (racemic), the “inhibition (INH)” value in data set [1] and in data set [4] was “Active” throughout. Further, the Ki was 0.55 µM in data set [2] and 15.9 µM in data set [3]. Moreover, the Ratio Ki in the data set listed under Homo sapiens was found to be 0.035.
As for `COc1cc(C2=NN(c3ccccc3)C(c3ccccc3)C2)ccc1O` (racemic), the “inhibition (INH)” value in data set [1] and in data set [4] was “Active” in each case. In data set [2], the inhibition constant (Ki) amounted to 2.16 µM.
On to `COc1cc(C2=NN(C(=O)c3ccccc3)C(c3ccccc3)C2)ccc1O` (racemic), for which the “inhibition (INH)” value in data set [1] and in data set [4] was “Active” in each case. Further, the Ki in data set [2] is 4.25 µM; in data set [3], 41 µM. In the data set filed under Homo sapiens, the Ratio Ki came out at 0.104.
As for `COc1cc(C2=NN(C(N)=S)C(c3ccccc3)C2)ccc1O` (racemic), the “inhibition (INH)” value in data set [1] and in data set [4] was “Active” in each case. The results for the Ki in data set [2] and in data set [3] were 2.58 µM and 2.78 µM, respectively. Moreover, the Ratio Ki in the data set filed under Homo sapiens was 0.928.
Regarding `COc1cc(/C=C/C(=O)CC(=O)/C=C/c2ccc(O)c(OC)c2)ccc1O` [CURCUMIN], the “inhibition (INH)” value in data set [1] and in data set [4] was “Active” throughout.
On to `O=C(NCCN1CCOCC1)c1ccc(Cl)cc1` [MOCLOBEMIDE], for which the “inhibition (INH)” value in data set [1] and in data set [4] was “Active” throughout.
In the case of `C#CCN(C)[C@H](C)Cc1ccccc1` [SELEGILINE], the “inhibition (INH)” value in data set [5] and in data set [6] was “Active” in each case.

As a reminder, the Ki is a dissociation constant, usually derived from enzyme kinetics or from competition with a known ligand.
